Source: PubChem (Broad Institute)
IDH1 mut inh = inhibitors of IDH1 R132H reductase, primary screen, biochemical, plate reader, single point. diaphorase/resazurin fluorescence, 60 min. Isocitrate dehydrogenase [NADP] cytoplasmic (Homo sapiens), O75874. inhibition, % at 10 µM. 0.18% of 70,000 active; in the data active = inhibition above about 34%; inconclusive = no clear call, values can overlap the other calls; inactive = below about 11%;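 also: 0% = DMSO and 100% = no enzyme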
Target sequence (O75874 whole entry R132H): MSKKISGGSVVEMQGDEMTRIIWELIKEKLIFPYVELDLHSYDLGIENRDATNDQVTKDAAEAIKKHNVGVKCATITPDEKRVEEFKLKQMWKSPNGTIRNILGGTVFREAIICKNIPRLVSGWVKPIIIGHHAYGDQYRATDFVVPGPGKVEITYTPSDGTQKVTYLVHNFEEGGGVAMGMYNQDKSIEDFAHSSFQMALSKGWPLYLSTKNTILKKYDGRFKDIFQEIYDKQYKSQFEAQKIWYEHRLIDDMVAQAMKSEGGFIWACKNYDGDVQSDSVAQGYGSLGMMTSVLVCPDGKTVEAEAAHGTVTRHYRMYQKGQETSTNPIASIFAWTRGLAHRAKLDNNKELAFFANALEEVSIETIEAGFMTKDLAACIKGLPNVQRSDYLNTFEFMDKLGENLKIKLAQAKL
GASC1 inh = inhibitors of GASC-1 (KDM4C) histone demethylase, primary screen, biochemical, single concentration HTS | Lysine-specific demethylase 4C (Homo sapiens), Q9H3R0 | GST-KDM4C 2-372, H3K9me3 peptide, LANCE TR-FRET | inhibition, % at 12.5 µM | 0.15% of 96,000 active | AID 720574, 2013;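 active = mean replicate inhibition above about 25%, with at least 55% of replicates also reaching it, limit read from the data, passing the limit was not always enough; inconclusive = only one of those two conditions met; inactive = neither condition met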
Target sequence (Q9H3R0 2-372 limits assumed): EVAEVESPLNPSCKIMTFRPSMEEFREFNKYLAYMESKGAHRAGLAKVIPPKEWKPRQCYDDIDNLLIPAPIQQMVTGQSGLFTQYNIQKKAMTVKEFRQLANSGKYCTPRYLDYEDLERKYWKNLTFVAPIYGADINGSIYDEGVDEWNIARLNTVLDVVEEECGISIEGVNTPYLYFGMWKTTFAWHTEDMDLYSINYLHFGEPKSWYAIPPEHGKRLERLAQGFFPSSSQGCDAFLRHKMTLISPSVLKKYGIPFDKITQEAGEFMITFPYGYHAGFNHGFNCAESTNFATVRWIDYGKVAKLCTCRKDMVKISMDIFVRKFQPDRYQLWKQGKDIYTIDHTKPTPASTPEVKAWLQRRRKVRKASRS
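Assay system: GST-GASC-1 enzyme fragment 2-372 | Amount: 10 nM enzyme | Medium: HEPES buffer, pH 7.5, plus ascorbate | Reagent: H3K9me3 peptide substrate, Fe(II), 2-oxoglutarate | Doses: Single-point compound screen | Incubation: 30 min demethylation and 1 h detection at room temperature | Measured by: LANCE TR-FRET, excitation 340 nm, emissions 618 and 671 nm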
T cruzi growth-1 = T. cruzi intracellular proliferation inhibitors, primary screen, cell-based, beta-gal Tulahuen parasites, NIH3T3 host, luminescence; T. cruzi beta-gal in NIH3T3, GalScreen luminescence, 90 h; inhibition, % at 8.34 µM; 5.9% of 77,000 active; AID 624255, 2012;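 active = mean inhibition above about 93%, with at least 55% of replicates each passing it, limit read from the data, passing the limit was not always enough; inconclusive = only one of those two conditions holds; inactive = neither condition holds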
T cruzi growth-2 = T. cruzi intracellular proliferation inhibitors, confirmation, cell-based, NIH3T3 host, beta-gal parasite, luminescence, cherry-pick | shares compounds with T cruzi growth-1 | T. cruzi beta-gal in NIH3T3, GalScreen luminescence, 90 h | inhibition, % at 8.35 µM | 72% of 5,600 active | AID 651739, 2012;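 active = mean replicate inhibition above about 95% and at least 55% of replicates individually reaching it, limit read from the data; inconclusive = only one of the two criteria is met; inactive = neither criterion is met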
T cruzi growth-3 = inhibitors of intracellular T. cruzi replication, confirmation, NIH3T3 host cells, beta-gal parasites, cherry-pick, set 2; shares compounds with T cruzi growth-1; T. cruzi beta-gal in NIH3T3, GalScreen luminescence, 90 h; inhibition, % at 2.09 µM; 21% of 5,600 active; AID 651740, 2012;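 active = mean inhibition above about 95%, with at least 55% of replicates also reaching it, limit read from the data; inconclusive = meets just one of the two conditions; inactive = meets neither condition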;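 also: plate controls were neutral control median for no effect and positive control median for full effect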
3T3 cytotox = cytotoxicity in mouse NIH/3T3 fibroblasts, confirmation, cytotoxicity control for T. cruzi proliferation inhibitor project, cell-based, cherry-pick, single point; shares compounds with T cruzi growth-1; NIH/3T3 viability, CellTiter-Glo ATP luminescence, 90 h; cytotoxicity (signal decrease), % at 8.35 µM; 14% of 5,600 active; AID 651742, 2012;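 active = mean signal decrease across replicates above about 35% based on untreated-well scatter, with enough replicates individually passing, limit read from the data; inconclusive = no rule stated though some were filed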;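 also: 0% = median of neutral control wells and 100% = median of positive control wells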
NIH3T3 tox 2 = NIH/3T3 fibroblast cytotoxicity, confirmation, cytotoxicity control, cell-based, cherry-pick, single point, set 2 | AID 651744, 2012 | shares compounds with T cruzi growth-1 | 56% of 5,600 active | NIH/3T3 viability, CellTiter-Glo ATP luminescence, 90 h | inhibition, % at 24.9 µM;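 active = mean loss of cell viability signal at or above a set limit, and enough replicates individually reaching it; inconclusive = meets only the mean limit or only the replicate share; inactive = meets neither condition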;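 also: 0% = median of neutral control wells and 100% = median of positive control wells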
Numbers without * were called inactive; ? = inconclusive; . = no result shown. The full list was thinned out, with hits kept by preference.

SMILES	IDH1 mut inh	GASC1 inh	T cruzi growth-1	T cruzi growth-2	T cruzi growth-3	3T3 cytotox	NIH3T3 tox 2
C[C@H](CO)N1C[C@H](C)[C@H](CN(C)S(C)(=O)=O)Oc2ncc(C#CC3CCCCC3)cc2C1=O	-2.0	-1.9	85.6	.	.	.	.
C[C@H]1CN([C@@H](C)CO)C(=O)c2cc(NC(=O)Nc3ccc4c(c3)OCO4)ccc2O[C@H]1CN(C)Cc1ccc(C(=O)Nc2ccccc2N)cc1	.	0.7	97.9*	85.5	78.7	1.6	9.6
O=C(c1cccc(F)c1)N1CCCCN2[C@H](CO)[C@H](c3ccc(-c4cccnc4)cc3)[C@@H]2C1	.	0.1	?	103.2*	94.5	-3.6	-17.2
Cc1cccc(NC(=O)CSc2nnc(-c3ccc(Cl)cc3)n2-c2cccc(C)c2)c1	-0.2	.	.	.	.	.	.
Cn1c(SCC(=O)c2ccc(Cl)cc2Cl)nnc1-c1cccnc1	1.1	.	.	.	.	.	.
COc1ccc(NC(=O)CN2C(=O)COc3ccc(Cl)cc32)cc1	-0.6	.	.	.	.	.	.
COc1cc(/C(C)=C/C(C)(O)C(C)O)oc(=O)c1C (centres undefined)	-0.4	.	.	.	.	.	.
COc1cccc(NC(=O)CSc2ncnc3scc(-c4ccc(C)cc4)c23)c1	0.0	.	.	.	.	.	.
CC(C)CC#Cc1ccc2c(c1)O[C@H](CN(C)Cc1ccccn1)[C@@H](C)CN([C@H](C)CO)S2(=O)=O	-0.6	1.6	124.4*	106.4*	93.8	22.3	106.1*
COC(=O)c1ccccc1NC(=O)CN(C)S(=O)(=O)c1ccc2ccccc2c1	0.0	.	.	.	.	.	.
Cc1noc(C)c1S(=O)(=O)Nc1ccc2c(c1)C(=O)N([C@@H](C)CO)C[C@H](C)[C@@H](CN(C)Cc1ccc(C(F)(F)F)cc1)OCCCC[C@@H](C)O2	3.8	1.9	98.0*	?	?	18.3	105.1*
CCCNC(=O)[C@H]1[C@H](CO)[C@H]2Cn3c(ccc(-c4cccc(OC)c4)c3=O)[C@@H]1N2CCC	.	-0.6	79.1	.	.	.	.
C[C@@H]1CN([C@H](C)CO)C(=O)c2cc(NC(=O)Cc3cn(C)c4ccccc34)ccc2O[C@@H]1CN(C)Cc1ccccc1	-0.1	-1.6	19.6	.	.	.	.
C[C@@H]1CN([C@@H](C)CO)C(=O)c2cc(C#Cc3cccc(F)c3)cnc2O[C@H]1CN(C)C(=O)c1ccccc1F	0.5	-0.9	110.3*	108.8*	47.2	20.8	24.6
CC(C)C#Cc1ccc2c(c1)O[C@@H](CN(C)Cc1ccccn1)[C@@H](C)CN([C@H](C)CO)S2(=O)=O	.	.	78.9	.	.	.	.
CCOc1ccc(NC(=O)CSc2nc3sc(C)c(C)c3c(=O)n2-c2ccc(C)cc2)cc1	0.5	.	.	.	.	.	.
O=C(C[C@H]1CC[C@@H]2[C@H](COC[C@H](O)CN2CCC(F)(F)F)O1)NCc1ccc(Oc2ccccc2)cc1	.	-0.1	-2.2	.	.	.	.
COc1ccccc1CCNC(=O)c1cc(-c2ccccc2)nc2ccccc12	0.0	.	.	.	.	.	.
CC(C)C#Cc1ccc([C@@H]2[C@@H](C#N)N(C(=O)C3CCC3)[C@@H]2CO)cc1	.	0.4	89.7	.	.	.	.
O=C(Nc1ccc(F)cc1)N1CCCCN2[C@H](CO)[C@H](c3ccc(-c4ccncc4)cc3)[C@H]2C1	.	-1.9	87.2	.	.	.	.
CCCC#Cc1ccc2c(c1)O[C@@H](CN(C)C(=O)NCCC)[C@H](C)CN([C@H](C)CO)S2(=O)=O	0.0	1.4	-75.0	.	.	.	.
OC[C@@H]1[C@H](c2ccc(-c3ccc(F)cc3)cc2)[C@H]2CN(Cc3ccccn3)CCCCN12	.	0.2	99.3*	107.3*	91.7	30.9	107.6*
O=C(CN1CCOCC1)NCC[C@@H]1CC[C@H](NC(=O)Nc2ccc(F)cc2)[C@H](CO)O1	0.2	-0.3	-28.4	.	.	.	.
C[C@H]1CN([C@@H](C)CO)C(=O)c2cc(C#Cc3ccccn3)cnc2O[C@@H]1CN(C)Cc1cccnc1	-0.5	-0.1	71.3	.	.	.	.
O=C(C[C@@H]1CC[C@@H]2[C@H](COC[C@@H](O)CN2C(=O)Nc2cccc(Cl)c2)O1)NCc1ccccc1F	.	-0.6	122.7*	97.3*	18.1	-5.1	38.4*
SMILES	IDH1 mut inh	GASC1 inh	T cruzi growth-1	T cruzi growth-2	T cruzi growth-3	3T3 cytotox	NIH3T3 tox 2
CCCC#Cc1ccc2c(c1)O[C@@H](CN(C)Cc1ccc3c(c1)OCO3)[C@H](C)CN([C@H](C)CO)S2(=O)=O	-5.5	2.3	100.7*	?	103.7*	59.2*	102.8*
C[C@@H]1CN([C@H](C)CO)S(=O)(=O)c2ccc(C#Cc3ccccn3)cc2O[C@@H]1CN(C)Cc1ccc(F)cc1	-0.3	-4.6	115.7*	105.1*	63.9	10.9	24.3*
O=C(Nc1cc(F)ccc1F)N1CCCCN2[C@H](CO)[C@@H](c3ccc(-c4ccccc4)cc3)[C@H]2C1	.	-0.1	36.0	.	.	.	.
O=C(Nc1ccccc1)N1C[C@@H]2[C@H](c3ccccc31)[C@@H](CO)N2Cc1ccccc1Cl	.	-1.1	28.5	.	.	.	.
COc1ccccc1OCC(=O)Nc1ccccc1C(=O)N1C(C)CCCC1C (centres undefined)	-0.6	.	.	.	.	.	.
COC(=O)c1ccc(C)c(NC(=O)CN(c2cc(Cl)c(Cl)cc2Cl)S(C)(=O)=O)c1	0.0	.	.	.	.	.	.
Cc1cccc(N(CC(=O)NC2CCCCCC2)S(C)(=O)=O)c1C	-0.1	.	.	.	.	.	.
C[C@@H]1CN([C@@H](C)CO)S(=O)(=O)c2ccc(-c3ccc(C#N)cc3)cc2O[C@@H]1CN(C)Cc1cccc(F)c1	.	-2.4	.	.	.	.	.
CN(CC(=O)Nc1ccccc1C(=O)N1CCCCC1)S(=O)(=O)c1ccc2ccccc2c1	-0.4	.	.	.	.	.	.
C[C@@H]1CN([C@@H](C)CO)S(=O)(=O)c2ccc(C#CC3CCCC3)cc2O[C@@H]1CN(C)Cc1cccnc1	.	-0.7	102.8*	101.0*	?	60.0*	106.1*
Cc1sc2ncnc(SCC(=O)NCC3CCCO3)c2c1-c1ccc(Cl)cc1 (centres undefined)	0.4	.	.	.	.	.	.
O=C(C[C@@H]1C[C@@H]2c3cc(NS(=O)(=O)c4ccc(F)cc4)ccc3O[C@@H]2[C@H](CO)O1)NCc1ccccc1	0.1	-1.3	-13.7	.	.	.	.
O=C(CCc1ccc(O)cc1)CC(CCc1ccc(O)cc1)O[C@@H]1OC[C@@H](O)[C@H](O)[C@H]1O (some centres undefined)	0.2	.	.	.	.	.	.
O=C(Nc1ccc(Cl)cc1)N1C[C@H]2[C@@H](c3ccccc31)[C@H](CO)N2CC1CCCCC1	.	-2.5	81.0	.	.	.	.
O=C(c1ccncc1)N1CCCCN2[C@@H](CO)[C@H](c3ccc(C#Cc4ccccn4)cc3)[C@@H]2C1	.	0.9	105.3*	?	15.1	1.5	3.2
